Calls of active or inactive are those of the source. The rule behind the calls is not given here.
Legend:
[1] = tested on: Mus musculus; assay: Hepatoprotective effect in ip dosed GalN/LPS-induced ICR mouse FHF model assessed as survival rate administered 1 hr prior to GalN/LPS challenge measured up to 24 hrs; format: functional, organism-based
Summary of the method: (§1)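 Male 6-week-old ICR mice (24−26 g), fasted 18 h with water allowed. Vehicle (5% DMSO−saline) or drug suspended in it (25, 50, 100 mg/kg) given ip 1 h before ip GalN (800 mg/kg) plus LPS (40 μg/kg, E. coli O111:B4) in PBS. Survival was monitored over 24 h after the challenge. There were 10 mice per group.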

[2] = tested on: Mus musculus; assay: Induction of autophagic flux in GalN/LPS-induced ICR mouse FHF model assessed as increase in Atg-7 protein expression at 100 mg/kg, ip administered 1 hr prior to GalN/LPS challenge measured after 6 hrs by Western blotting analysis relative to control; format: functional, organism-based; parameters: dose 100 mg/kg
Summary of the method: (§2)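 Livers from ICR mice given 100 mg/kg ip (5% DMSO−saline) 1 h before GalN 800 mg/kg/LPS 40 μg/kg, harvested at 6 h. Western blot: 20 μg liver homogenate protein (nuclear extracts for NF-κB), 10−17% SDS-PAGE, PVDF, blocked in 5% milk or BSA, primary antibody overnight at 4 °C, ECL detection; phospho versus total MAPKs; n = 8−10.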

[3] = tested on: Mus musculus; assay: Induction of autophagic flux in GalN/LPS-induced ICR mouse FHF model assessed as increase in autophagic vacuoles at 100 mg/kg, ip administered 1 hr prior to GalN/LPS challenge measured after 6 hrs by transmission electron microscopy relative to control; format: functional, organism-based; parameters: dose 100 mg/kg
Summary of the method: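 Mice given 100 mg/kg ip 1 h before GalN (800 mg/kg)/LPS (40 μg/kg); liver fixed at 6 h in 2.5% glutaraldehyde, 1% formaldehyde, 100 mM sodium phosphate pH 7.2; ultrathin 60−70 nm sections counterstained with uranyl acetate and lead citrate, autophagic vacuoles counted by transmission electron microscopy; n = 8−10.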

[4] = tested on: Mus musculus; assay: Hepatoprotective effect in GalN/LPS-induced ICR mouse FHF model assessed as reduction in p38 phosphorylation at 100 mg/kg, ip administered 1 hr prior to GalN/LPS challenge measured after 6 hrs by Western blotting analysis relative to control; format: functional, organism-based; parameters: dose 100 mg/kg; summary of the method: as §2
[5] = tested on: Mus musculus; assay: Induction of autophagic flux in GalN/LPS-induced ICR mouse FHF model assessed as reduction in p62 level at 100 mg/kg, ip administered 1 hr prior to GalN/LPS challenge measured after 6 hrs by Western blotting analysis relative to control; format: functional, organism-based; parameters: dose 100 mg/kg; summary of the method: as §2
[6] = tested on: Mus musculus; assay: Hepatoprotective effect in GalN/LPS-induced ICR mouse FHF model assessed as serum ALT level at 100 mg/kg, ip administered 1 hr prior to GalN/LPS challenge measured after 6 hrs by spectrophotometry (reference value: 618.4 +/- 43.7 U/L); format: functional; conditions: route intraperitoneal
[7] = tested on: Mus musculus; assay: Toxicity in ICR mouse at 100 mg/kg, ip; format: organism-based; parameters: dose 100 mg/kg, route intraperitoneal; conditions: in vivo
[8] = tested on: Mus musculus; assay: Induction of autophagic flux in GalN/LPS-induced ICR mouse FHF model assessed as […] in Beclin-1 protein expression at 100 mg/kg, ip administered 1 hr prior to GalN/LPS challenge measured after 6 hrs by Western blotting analysis relative to control; format: functional, organism-based; parameters: dose 100 mg/kg; summary of the method: as §2
[9] = tested on: Mus musculus; assay: Hepatoprotective effect in GalN/LPS-induced ICR mouse FHF model assessed as serum TNF-alpha level at 100 mg/kg, ip administered 1 hr prior to GalN/LPS challenge measured after 6 hrs by ELISA (reference value: 605.8 +/- 96.8 pg/ml); format: functional; conditions: route intraperitoneal
[10] = tested on: Mus musculus; assay: Induction of autophagic flux in GalN/LPS-induced ICR mouse FHF model assessed as increase in LC3-2 protein expression at 100 mg/kg, ip administered 1 hr prior to GalN/LPS challenge measured after 6 hrs by Western blotting analysis relative to control; format: functional, organism-based; parameters: dose 100 mg/kg; summary of the method: as §2
[11] = tested on: Mus musculus; assay: Hepatoprotective effect in GalN/LPS-induced ICR mouse FHF model assessed as serum ALT level at 50 mg/kg, ip administered 1 hr prior to GalN/LPS challenge measured after 6 hrs by spectrophotometry (reference value: 618.4 +/- 43.7 U/L); format: functional; conditions: route intraperitoneal
[12] = tested on: Mus musculus; assay: Effect on serum TNF-alpha level in ICR mouse at 100 mg/kg, ip by ELISA (reference value: 14.1 +/- 1.1 pg/ml); format: ADME, organism-based; parameters: dose 100 mg/kg, route intraperitoneal; conditions: in vivo
[13] = tested on: Mus musculus; assay: Hepatoprotective effect in GalN/LPS-induced ICR mouse FHF model assessed as reduction in JNK phosphorylation at 100 mg/kg, ip administered 1 hr prior to GalN/LPS challenge measured after 6 hrs by Western blotting analysis relative to control; format: functional, organism-based; parameters: dose 100 mg/kg; summary of the method: as §2
[14] = tested on: Mus musculus; assay: Hepatoprotective effect in GalN/LPS-induced ICR mouse FHF model assessed as serum TNF-alpha level at 100 mg/kg, ip administered 1 hr prior to GalN/LPS challenge measured after 6 hrs by ELISA (reference value: 78.9 +/- 14.9 pg/ml); format: functional; conditions: route intraperitoneal
[15] = tested on: Mus musculus; assay: Hepatoprotective effect in GalN/LPS-induced ICR mouse FHF model assessed as reduction in ERK phosphorylation at 100 mg/kg, ip administered 1 hr prior to GalN/LPS challenge measured after 6 hrs by Western blotting analysis relative to control; format: functional, organism-based; parameters: dose 100 mg/kg; summary of the method: as §2
[16] = tested on: Mus musculus; assay: Hepatoprotective effect in GalN/LPS-induced ICR mouse FHF model assessed as reduction in TLR4 protein expression at 100 mg/kg, ip administered 1 hr prior to GalN/LPS challenge measured after 6 hrs by Western blotting analysis relative to control; format: functional, organism-based; parameters: dose 100 mg/kg; summary of the method: as §2
[17] = tested on: Mus musculus; assay: Effect on liver histology in GalN/LPS-induced ICR mouse FHF model assessed as inhibition of increase in inflammatory cell infiltration at 100 mg/kg, ip administered 1 hr prior to GalN/LPS challenge measured after 6 hrs by hematoxylin/eosin staining-based assay; format: functional, organism-based; parameters: dose 100 mg/kg
[18] = tested on: Mus musculus; assay: Effect on liver histology in ICR mouse at 100 mg/kg, ip after 6 hr by hematoxylin/eosin staining-based assay; conditions: in vivo
[19] = tested on: Mus musculus; assay: Effect on liver histology in GalN/LPS-induced ICR mouse FHF model assessed as inhibition of hepatocellular necrosis at 100 mg/kg, ip administered 1 hr prior to GalN/LPS challenge measured after 6 hrs by hematoxylin/eosin staining-based assay; format: functional, organism-based; parameters: dose 100 mg/kg
[20] = tested on: Mus musculus; assay: Hepatoprotective effect in GalN/LPS-induced ICR mouse FHF model assessed as survival rate at 100 mg/kg, ip administered 1 hr prior to GalN/LPS challenge measured after 24 hrs; format: functional; conditions: route intraperitoneal; summary of the method: as §1
[21] = tested on: Mus musculus; assay: Induction of autophagic flux in GalN/LPS-induced ICR mouse FHF model assessed as increase in Atg-5 protein expression at 100 mg/kg, ip administered 1 hr prior to GalN/LPS challenge measured after 6 hrs by Western blotting analysis relative to control; format: functional, organism-based; parameters: dose 100 mg/kg; summary of the method: as §2
[22] = tested on: Mus musculus; assay: Hepatoprotective effect in GalN/LPS-induced ICR mouse FHF model assessed as reduction in NF-kappaB protein expression at 100 mg/kg, ip administered 1 hr prior to GalN/LPS challenge measured after 6 hrs by Western blotting analysis relative to control; format: functional, organism-based; parameters: dose 100 mg/kg; summary of the method: as §2
[23] = tested on: Mus musculus; assay: Hepatoprotective effect in GalN/LPS-induced ICR mouse FHF model assessed as serum ALT level at 25 mg/kg, ip administered 1 hr prior to GalN/LPS challenge measured after 6 hrs by spectrophotometry (reference value: 618.4 +/- 43.7 U/L); format: functional; conditions: route intraperitoneal
[24] = tested on: Mus musculus; assay: Effect on serum IL-6 level in ICR mouse at 100 mg/kg, ip by ELISA (reference value: 96.7 +/- 4.9 pg/ml); format: ADME, organism-based; parameters: dose 100 mg/kg, route intraperitoneal; conditions: in vivo
[25] = tested on: Mus musculus; assay: Effect on liver histology in GalN/LPS-induced ICR mouse FHF model assessed as inhibition of multiple areas of portal inflammation at 100 mg/kg, ip administered 1 hr prior to GalN/LPS challenge measured after 6 hrs by hematoxylin/eosin staining-based assay; format: functional, organism-based; parameters: dose 100 mg/kg
[26] = tested on: Mus musculus; assay: Effect serum ALT level in ICR mouse at 100 mg/kg, ip by spectrophotometry (reference value: 49.6 +/- 9.9 U/L); format: ADME, organism-based; parameters: dose 100 mg/kg, route intraperitoneal; conditions: in vivo
[27] = tested on: Hepatocyte; assay: Hepatoprotective effect in primary hepatocytes (unknown origin); format: functional, cell-based

## COc1ccc(-c2cc(=O)c3c(O)cc(O)cc3o2)cc1 [ACACETIN]
[1]
  Survival: Dose-dependent effect
[2]
  Activity: Active
[3]
  Activity: Active
[4]
  Activity: Active
[5]
  Activity: Active
[6]
  Activity: 361.3 U/L
[7]
  Activity: Non-toxic
[8]
  Activity: inactive
[9]
  Activity: 27.4 pg/mL
[10]
  Activity: Active
[11]
  Activity: 395.6 U/L
[12]
  Activity: 13.1 pg/mL
[13]
  Activity: Active
[14]
  Activity: 27.4 pg/mL
[15]
  Activity: Active
[16]
  Activity: Active
[17]
  Activity: Active
[18]
  Activity: Non-toxic
[19]
  Activity: Active
[20]
  survival at 100 mg/kg: 80%
[21]
  Activity: Active
[22]
  Activity: Active
[23]
  Activity: 520.1 U/L
[24]
  Activity: 131 pg/mL
[25]
  Activity: Active
[26]
  Activity: 64.4 U/L
[27]
  Activity: Active
